Measured values: ChEMBL document CHEMBL2150983, “Dual Inhibitor of MurD and MurE Ligases from Escherichia coli and Staphylococcus aureus” (ACS Med Chem Lett, 2012)
Values after ≈ are worked out from the molar mass of the structure shown. Active and inactive are the calls of the source. No cut-off for these calls is given here.

How the values were obtained:
Staphylococcus aureus [1] = test: Inhibition of Staphylococcus aureus MurE assessed as residual activity at 500 uM after 30 mins by HPLC analysis
[2] = Inhibition of Escherichia coli MurD after 30 mins by HPLC analysis
How it was run: (§1)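 Radioactivity-based ligase assay on E. coli or S. aureus MurD or MurE, run with Tween-20 detergent present to prevent nonspecific inhibition by compound aggregates; IC50 values reported.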

Escherichia coli [3] = test: Inhibition of Escherichia coli MurE assessed as residual activity at 500 uM after 30 mins by HPLC analysis
How it was run: (§2)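 Radioactivity-based ligase assay with Tween-20 detergent present to prevent aggregate-driven inhibition; residual enzyme activity measured with compound at a single fixed concentration of 200 μM or 500 μM.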

Staphylococcus aureus [4] = test: Antimicrobial activity against methicillin-resistant Staphylococcus aureus ATCC 43300 after 18 to 24 hrs by macrodilution method; format: functional
Escherichia coli [5] = test: Inhibition of Escherichia coli MurE assessed as residual activity at 200 uM after 30 mins by HPLC analysis; how it was run: as §2
[6] = Inhibition of Staphylococcus aureus MurD after 30 mins by HPLC analysis; how it was run: as §1
[7] = Inhibition of Staphylococcus aureus MurE after 30 mins by HPLC analysis; how it was run: as §1
Pseudomonas aeruginosa = test: Antimicrobial activity against Pseudomonas aeruginosa ATCC 27853 after 18 to 24 hrs by macrodilution method; format: functional
Staphylococcus aureus [8] = test: Antimicrobial activity against Staphylococcus aureus ATCC 29213 after 18 to 24 hrs by macrodilution method; format: functional
Staphylococcus aureus [9] = test: Inhibition of Staphylococcus aureus MurE at 200 uM after 30 mins by HPLC analysis; how it was run: as §2
Escherichia coli [10] = test: Antimicrobial activity against Escherichia coli ATCC 25922 after 18 to 24 hrs by macrodilution method; format: functional
[11] = Inhibition of Escherichia coli MurE after 30 mins by HPLC analysis; how it was run: as §1
Enterococcus faecalis = test: Antimicrobial activity against Enterococcus faecalis ATCC 29212 after 18 to 24 hrs by macrodilution method; format: functional
HepG2 = test: Cytotoxicity against human HepG2 cells up to 200 uM after 24 hrs by MTT assay; format: cell-based; conditions: hepg2, 24 h

SMILES | Activity (Staphylococcus aureus [1]) | IC50 [2] | Activity (Escherichia coli [3]) | MIC (Staphylococcus aureus [4]) | Activity (Escherichia coli [5]) | IC50 [6] | IC50 [7] | MIC (Pseudomonas aeruginosa) | MIC (Staphylococcus aureus [8]) | inhibition (Staphylococcus aureus [9]) | MIC (Escherichia coli [10]) | IC50 [11] | MIC (Enterococcus faecalis) | Activity (HepG2)
O=C(O)CC[C@@H](NC(=O)c1cccc(CNc2ccc(/C=C3\SC(=O)NC3=O)cc2)c1)C(=O)O | 64% | 35 µM | 64% |  |  |  |  |  |  |  |  |  |  | 
O=C(O)CC[C@@H](NC(=O)c1cccc(NCc2ccc(/C=C3\SC(=O)NC3=O)cc2)c1)C(=O)O |  | 36 µM |  | > 128 µg/mL | 51% | 100 µM | > 200 µM | > 128 µg/mL | > 128 µg/mL | inactive | > 128 µg/mL | 200 µM | > 128 µg/mL | 
O=C(O)CC[C@@H](NC(=O)c1cccc(NCc2ccc(/C=C3\SC(=S)NC3=O)cc2)c1)C(=O)O |  | 8.2 µM |  | 8 µg/mL (≈ 16 µM) |  | 6.4 µM | 17 µM | > 128 µg/mL | 8 µg/mL (≈ 16 µM) |  | > 128 µg/mL | 180 µM | 64 µg/mL (≈ 128 µM) | Non-toxic
